Reference: ChEMBL document CHEMBL1147826, “Activity of B-nor analogues of neurosteroids on the GABA(A) receptor in primary neuronal cultures” (J Med Chem, 2006)
Active and inactive are the calls of the source. The rule behind the calls is not given here.

Legend:
[1] = biological target: T1, GABA-A receptor; anion channel (Mus musculus) (UniProt Q8BHJ7+P26048+Q8QZW7+P50571+Q9R0Y8+P22723+A2AMW3+P62812+Q9JLF1+P26049+P22933+Q9D6F4+P63080+P27681+P16305); experiment: (§1) Increase in [3H]flunitrazepam binding to GABA-A receptor in mouse embryo cortical neurons; assay type: protein-complex assay
Outline: (§2)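 Intact mouse embryonic cortical neurons at 7-9 days in vitro, washed into HEPES buffer pH 7.3. Incubated 30 min at 25 °C with 1.3-2.0 nM [3H]flunitrazepam and steroid (1 nM-30 µM, DMSO <0.5% final). Nonspecific binding taken with 20 µM diazepam; 100 µM GABA as positive control. Data as % of control binding. EC50 from sigmoid fits of at least six concentrations in triplicate, 3-5 independent curves.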

[2] = biological target: T1, GABA-A receptor; anion channel (Mus musculus); experiment: Effect on GABA-A-induced 36chloride ion influx in mouse embryo cortical neurons at 10 uM relative to basal value; assay type: functional
Outline: (§3)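 Primary cortical neurons from 16-day mouse embryos, cultured 7-9 days with 5 µM fluorodeoxyuridine/20 µM uridine to block glia. 45 min preincubation in Earle's salt solution pH 7.4 at 36.8 °C, then 10 min at room temperature. 7 s uptake of 36Cl (0.2-0.7 µCi/mL) with or without 5 µM GABA plus steroid. Basal uptake measured without GABA or steroid. Lysate counted by scintillation.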

[3] = biological target: T1, GABA-A receptor; anion channel (Mus musculus); experiment: Effect on 36chloride ion influx in mouse embryo cortical neurons in absence of GABA-A at 10 uM relative to basal value; assay type: functional; outline: as §3
[4] = biological target: GABA-A receptor; anion channel; experiment: as §1; assay type: protein-complex assay; outline: as §2
[5] = system: Cortical neurone; experiment: Loss of viability of cortical neuron at 100 uM after 24 hrs; assay type: functional, cell-based; conditions: Mus musculus
Outline: (§4)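 Mouse embryonic cortical neuron cultures exposed to steroid at 10 µM for 72 h, or 100 µM for 24 or 72 h. MTT (250 µg/mL in HEPES buffer) for 15 min at 37 °C, formazan dissolved in 5% SDS and read at 560 nm. Expressed as % of untreated controls. Two independent experiments in triplicate.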

[6] = system: Cortical neurone; experiment: Loss of viability of cortical neuron at 10 uM after 72 hrs; assay type: functional, cell-based; conditions: Mus musculus; outline: as §4
[7] = system: Cortical neurone; experiment: Loss of viability of cortical neuron at 100 uM after 72 hrs; assay type: functional, cell-based; conditions: Mus musculus; outline: as §4
[8] = biological target: GABA-A receptor; anion channel (Rattus norvegicus) (UniProt O09028+P15431+P18506+P18508+P19969+P20236+P23574+P23576+P28471+P28473+P30191+P62813+P63079+P63138+Q91ZM7+Q9ES14); experiment: Inhibition of [35S]TBPS binding to GABA-A receptor in Wistar rat brain membrane at 10 uM; assay type: cell membranes
Outline: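 Whole-brain membranes from adult male Wistar rats in 20 mM KH2PO4/200 mM KCl, pH 7.4. Incubated 60 min at 37 °C with 2 nM [35S]TBPS, 1 µM GABA and steroid. Nonspecific binding defined with 200 µM picrotoxinin. Results expressed as % of DMSO controls.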

Compound	Activity [1]	Activity [2]	other results
CC(=O)[C@H]1CC[C@H]2[C@@H]3[C@H]4O[C@]45C[C@H](O)CC[C@]5(C)[C@H]3CC[C@]12C	inactive	104%	–
CC(=O)[C@H]1CC[C@H]2[C@@H]3C[C@@H]4C[C@H](O)CC[C@]4(C)[C@H]3CC[C@]12C	–	172%	Activity [3]: 1.7%; Log EC50 [4]: -6.03; Activity [5]: inactive; Activity [6]: inactive
CC(=O)[C@H]1CC[C@H]2[C@@H]3CC=C4C[C@H](O)CC[C@]4(C)[C@H]3CC[C@]12C	–	131%	–
CC(=O)[C@H]1CC[C@H]2[C@@H]3CC[C@H]4C[C@H](O)CC[C@]4(C)[C@H]3CC[C@]12C [BREXANOLONE]	–	164%	Activity [7]: Active; Log EC50 [4]: -6.06; Activity [5]: inactive; Activity [6]: inactive
CC(=O)[C@H]1CC[C@H]2[C@@H]3[C@@H]4O[C@@]45C[C@H](O)CC[C@]5(C)[C@H]3CC[C@]12C	inactive	103%	–
CC(=O)[C@H]1CC[C@H]2[C@@H]3CC(=O)[C@H]4C[C@H](O)CC[C@]4(C)[C@H]3CC[C@]12C	inactive	100%	–
CC(=O)[C@H]1CC[C@H]2[C@@H]3C(=O)[C@H]4C[C@H](O)CC[C@]4(C)[C@H]3CC[C@]12C	inactive	82%	–
CC(=O)[C@H]1CC[C@H]2[C@@H]3C(=O)N[C@H]4C[C@H](O)CC[C@]4(C)[C@H]3CC[C@]12C	inactive	81%	–
CC(=O)[C@H]1CC[C@H]2[C@@H]3C[C@H]4C[C@H](O)CC[C@]4(C)[C@H]3CC[C@]12C	–	199%	Activity [3]: 1.7%; inhibition [8]: 33%; Log EC50 [4]: -6.61; Activity [5]: inactive; Activity [6]: inactive
CC(=O)[C@H]1CC[C@H]2[C@H]3C(=C4CC[C@@H](O)C[C@@]4(C)[C@H]3O)CC[C@]12C	inactive	76%	–
CC(=O)[C@H]1CC[C@H]2[C@@H]3CN[C@H]4C[C@H](O)CC[C@]4(C)[C@H]3CC[C@]12C	inactive	86%	–
CC(=O)[C@H]1CC[C@H]2[C@@H]3[C@H]4O[C@]45C[C@@H](O)CC[C@]5(C)[C@H]3CC[C@]12C	inactive	99%	–
CC(=O)[C@H]1CC[C@H]2[C@@H]3CC[C@@H]4C[C@H](O)CC[C@]4(C)[C@H]3CC[C@]12C [ELTANOLONE]	–	162%	Log EC50 [4]: -5.93
CC(=O)[C@H]1CC[C@H]2[C@@H]3C(=O)C[C@H]4C[C@H](O)CC[C@]4(C)[C@H]3CC[C@]12C	inactive	90%	–
